The text below walks through data of ChEMBL document CHEMBL3596131, “Discovery of a novel trans-1,4-dioxycyclohexane GPR119 agonist series” (Bioorg Med Chem Lett, 2015).

Data set [1] relates to Rattus norvegicus. The data set can be described thus: Antidiabetic activity in Zucker diabetic fatty rat assessed as decrease in HbA1C level at 1 mg/kg, qd administered over 4 weeks measured on day 28 post last dose relative to vehicle-treated control. The data set is classed as functional. Also noted: scale not given: the % may be the effect or the level left. The gist of the method:
(§1)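 Chronic study in ZDF rats: once-daily dosing at 1, 3 or 10 mg/kg for 4 weeks, vehicle 0.5% methylcellulose; fed glucose and body weight tracked at dosing times, HbA1c measured on day 28 relative to vehicle.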

Data set [2] deals with Rattus norvegicus. The experiment in a line: Antidiabetic activity in Zucker diabetic fatty rat assessed as decrease in HbA1C level at 3 mg/kg, qd administered over 4 weeks measured on day 28 post last dose relative to vehicle-treated control. It counts as functional. Also noted: scale not given: the % may be the effect or the level left. Summed up: as §1
Data set [3] can be described thus: Clearance in Sprague-Dawley rat at 2 mg/kg, iv and po. It counts as ADME, organism-based. The following applies: in vivo. The gist of the method:
(§2)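 Male Sprague-Dawley rats; 2 mg/kg IV and 2 mg/kg PO in 20% hp-β-CD; clearance, Vss, terminal t1/2, Cmax, AUClast and oral bioavailability derived.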

Data set [4] can be described thus: Plasma protein binding in rat. The following applies: read-out: PPB (converted). The data set is classed as ADME, cell-free.
Data set [5] can be described thus: Drug uptake in Sprague-Dawley rat brain at 2 mg/kg, po measured at 2 hrs. The following applies: read-out: Drug uptake. It counts as ADME, organism-based. The gist of the method:
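Abbreviated CNS study in male SD rats given 2 mg/kg orally in 20% hp-β-CD; brain (ng/g) and plasma (ng/mL) levels sampled at 2 h post-dose, brain/plasma ratio calculated.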

The nature of data set [6]: Volume of distribution at steady state in Sprague-Dawley rat at 2 mg/kg, iv and po. The data set is classed as ADME, organism-based. The following applies: in vivo, read-out: Vdss. Summed up: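 Male Sprague-Dawley rats received 2 mg/kg intravenously or 2 mg/kg orally in 20% hydroxypropyl-β-cyclodextrin. Steady-state volume of distribution was taken from the plasma pharmacokinetic profile and reported in L/kg.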

The target in data set [7] is T1, Glucose-dependent insulinotropic receptor (Rattus norvegicus) (UniProt Q7TQN8).
T1 sequence (whole entry): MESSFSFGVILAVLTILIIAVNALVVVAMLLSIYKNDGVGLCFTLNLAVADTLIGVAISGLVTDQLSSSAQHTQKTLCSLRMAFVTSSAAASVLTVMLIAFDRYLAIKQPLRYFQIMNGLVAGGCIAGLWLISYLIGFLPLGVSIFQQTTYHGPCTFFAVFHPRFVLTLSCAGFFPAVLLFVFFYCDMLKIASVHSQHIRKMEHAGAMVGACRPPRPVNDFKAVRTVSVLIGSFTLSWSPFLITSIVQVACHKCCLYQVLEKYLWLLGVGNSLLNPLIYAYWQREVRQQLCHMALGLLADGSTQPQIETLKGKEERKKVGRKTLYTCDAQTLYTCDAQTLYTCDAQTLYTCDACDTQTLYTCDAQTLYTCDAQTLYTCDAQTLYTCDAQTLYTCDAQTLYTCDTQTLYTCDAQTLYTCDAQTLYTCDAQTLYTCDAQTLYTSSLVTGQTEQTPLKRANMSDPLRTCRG
The data set can be described thus: Agonist activity at rat GPR119 by HTRF cAMP assay relative to AR231453. The data set is classed as functional. (TR-FRET usually uses a lanthanide donor and a delayed reading to cut background.)

The target of the next data set is Cytochrome P450 2C19 (Homo sapiens, UniProt P33261). The data set can be described thus: Inhibition of CYP2C19 in human liver microsomes. It counts as ADME.
The nature of data set [8]: Cmax in Sprague-Dawley rat at 2 mg/kg, iv and po. It counts as ADME, organism-based. The following applies: in vivo. The gist of the method: as §2
Data set [9] can be described thus: Time-dependent inhibition of CYP450 in human liver microsomes. It counts as ADME.
A short description of data set [10]: Terminal half life in Sprague-Dawley rat at 2 mg/kg, iv and po. It counts as ADME, organism-based. The following applies: in vivo, read-out: beta t1/2 (converted). Summed up:
as §2

The target in another data set is T2, Uncharacterized protein (Canis lupus familiaris, UniProt A0A8C0THM6).
T2 sequence (A0A8C0THM6 whole entry): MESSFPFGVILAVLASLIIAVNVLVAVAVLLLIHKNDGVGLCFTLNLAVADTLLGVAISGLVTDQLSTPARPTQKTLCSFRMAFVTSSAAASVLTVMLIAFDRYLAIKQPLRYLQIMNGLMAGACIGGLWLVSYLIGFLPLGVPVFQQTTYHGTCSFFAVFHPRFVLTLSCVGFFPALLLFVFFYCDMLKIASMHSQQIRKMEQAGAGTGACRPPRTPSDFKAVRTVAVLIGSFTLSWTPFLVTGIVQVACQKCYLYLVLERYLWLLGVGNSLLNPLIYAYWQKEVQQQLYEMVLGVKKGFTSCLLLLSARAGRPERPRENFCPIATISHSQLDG
The data set can be described thus: Agonist activity at canine GPR119 by HTRF cAMP assay.

The nature of data set [11]: Agonist activity at monkey GPR119 by HTRF cAMP assay. Also noted: species or system Macaca mulatta.
The nature of data set [12]: Plasma protein binding in mouse. The data set is classed as ADME, organism-based. The following applies: read-out: PPB (converted).
The subject of another data set is Mus musculus. The experiment in a line: Antidiabetic activity in normoglycemic 129SVE mouse assessed as suppression of plasma glucose AUC at 1 to 10 mg/kg, po administered 30 mins prior to glucose challenge measured over 120 mins by OGTT relative to vehicle-treated control. The data set is classed as functional.
Data set [13] has as its system Rattus norvegicus. The data set can be described thus: Antidiabetic activity in Zucker diabetic fatty rat assessed as suppression of plasma glucose AUC administered 60 mins prior to glucose challenge by OGTT. The data set is classed as functional, organism-based.
Another data set addresses Cytochrome P450 3A4 (Homo sapiens, UniProt P08684). The experiment in a line: Inhibition of CYP3A4 in human liver microsomes. It counts as ADME. (Microsomes from liver hold many membrane-bound enzymes, among them those of drug oxidation.)
Another data set has as its target Cytochrome P450 2C9 (Homo sapiens, UniProt P11712). The data set can be described thus: Inhibition of CYP2C9 in human liver microsomes. It counts as ADME.
Data set [14] deals with T3, Glucose-dependent insulinotropic receptor (Rattus norvegicus, UniProt Q7TQN8).
T3 sequence (Q7TQN8 whole entry): T1 sequence (whole entry)
The data set can be described thus: Agonist activity at rat GPR119 by HTRF cAMP assay. It counts as functional.

The target of data set [15] is T4, Uncharacterized protein (Canis lupus familiaris) (UniProt A0A8C0THM6).
T4 sequence (whole entry): T2 sequence (A0A8C0THM6 whole entry)
The experiment in a line: Agonist activity at canine GPR119 by HTRF cAMP assay relative to AR231453.

Bounds are passed on as bounds.

Sequence of Cytochrome P450 2C9 (P11712 whole entry): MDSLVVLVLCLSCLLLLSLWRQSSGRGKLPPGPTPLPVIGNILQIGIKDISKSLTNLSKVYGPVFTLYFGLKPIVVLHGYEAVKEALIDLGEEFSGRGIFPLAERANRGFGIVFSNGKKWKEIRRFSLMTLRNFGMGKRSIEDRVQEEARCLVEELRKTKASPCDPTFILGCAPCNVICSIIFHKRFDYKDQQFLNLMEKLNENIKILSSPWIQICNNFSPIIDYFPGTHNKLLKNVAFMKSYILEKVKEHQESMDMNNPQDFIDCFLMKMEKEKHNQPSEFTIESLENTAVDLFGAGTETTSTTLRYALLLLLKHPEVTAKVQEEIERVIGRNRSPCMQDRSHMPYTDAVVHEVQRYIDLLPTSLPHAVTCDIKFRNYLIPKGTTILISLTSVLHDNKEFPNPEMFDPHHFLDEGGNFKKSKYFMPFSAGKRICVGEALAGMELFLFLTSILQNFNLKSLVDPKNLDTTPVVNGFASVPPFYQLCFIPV
Sequence of Cytochrome P450 2C19 (P33261 whole entry): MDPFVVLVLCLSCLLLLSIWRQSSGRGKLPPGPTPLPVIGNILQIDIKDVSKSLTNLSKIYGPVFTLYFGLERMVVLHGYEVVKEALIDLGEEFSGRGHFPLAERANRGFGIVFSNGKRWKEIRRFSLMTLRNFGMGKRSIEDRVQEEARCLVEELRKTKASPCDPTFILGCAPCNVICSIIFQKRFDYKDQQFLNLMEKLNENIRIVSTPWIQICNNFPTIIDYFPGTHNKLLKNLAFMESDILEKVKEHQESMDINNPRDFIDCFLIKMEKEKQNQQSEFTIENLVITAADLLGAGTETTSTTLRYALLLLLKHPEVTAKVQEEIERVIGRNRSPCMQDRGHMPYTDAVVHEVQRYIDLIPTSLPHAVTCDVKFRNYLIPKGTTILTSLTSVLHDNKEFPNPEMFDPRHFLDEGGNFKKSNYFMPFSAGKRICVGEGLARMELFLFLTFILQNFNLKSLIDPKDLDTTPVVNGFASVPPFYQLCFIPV
Sequence of Cytochrome P450 3A4 (P08684 whole entry): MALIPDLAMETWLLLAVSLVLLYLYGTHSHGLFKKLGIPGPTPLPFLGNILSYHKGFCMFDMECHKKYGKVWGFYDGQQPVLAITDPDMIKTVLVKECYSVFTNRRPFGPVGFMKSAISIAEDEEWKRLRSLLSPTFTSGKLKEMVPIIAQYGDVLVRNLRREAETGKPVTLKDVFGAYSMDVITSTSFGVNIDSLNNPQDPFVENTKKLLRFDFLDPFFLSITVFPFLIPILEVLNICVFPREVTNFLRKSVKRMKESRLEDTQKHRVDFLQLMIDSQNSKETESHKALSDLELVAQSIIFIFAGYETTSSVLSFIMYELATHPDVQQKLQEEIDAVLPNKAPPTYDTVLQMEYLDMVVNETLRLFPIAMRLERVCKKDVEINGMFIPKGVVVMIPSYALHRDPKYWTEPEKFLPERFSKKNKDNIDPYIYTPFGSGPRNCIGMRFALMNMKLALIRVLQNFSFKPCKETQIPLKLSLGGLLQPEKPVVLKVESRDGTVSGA

Broadly, the Emax is the size of the effect at its maximum, as opposed to the concentration needed. A word on the Cmax: it is the peak of the concentration-time curve. A word on the EC50: it is the concentration that produces a half-maximal response. Regarding `C[C@@H](OC(=O)N1CCC(O[C@H]2CC[C@H](Oc3cnc(S(C)(=O)=O)cn3)CC2)CC1)C(F)(F)F`, the Activity in the data set with Rattus norvegicus [1] is 1.63%; in the data set with Rattus norvegicus [2], 1.85%; in the data set on Mus musculus, 40%; in the data set with Rattus norvegicus [13], “Dose-dependent effect”. Besides, the clearance in [3] is 6.67 mL/min/kg. Further, the fraction unbound in [4] was 0.04; in data set [12], 0.065. Further, the concentration at 2 h in data set [5] was found to be 820 ng/g. The Vd in [6] came out at 2.94 L/kg. Besides, the Emax is 120% in data set [7] and 144% in data set [15]. Also, the INH is 23.4 µM at Cytochrome P450 2C19, more than 50 µM on Cytochrome P450 3A4 and 27.5 µM on Cytochrome P450 2C9. The compound further yielded a Cmax in data set [8] of 770 ng/mL. For the same compound, the TDI entry in [9] is listed as “Not Active”. For the same compound, the half-life in data set [10] was 6.45 h. In addition, the values for the EC50 (on Uncharacterized protein; in data set [11]; in [14]) were 6.1 nM, 3.4 nM and 28.8 nM, respectively.
